According to ChEMBL document CHEMBL4011653, “Design, Synthesis, and Evaluation of Novel Prodrugs of Transition State Inhibitors of Norovirus 3CL Protease” (J Med Chem, 2017):

Columns and labels:
[1] = Inhibition of Norovirus 3CL protease using Edans-DFHLQ/GP-Dabcyl as substrate after 30 mins by FRET assay
In short: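 Norovirus 3CL protease was preincubated with serial compound dilutions up to 100 μM, or DMSO, for 30 min at 37 °C. Edans-DFHLQ/GP-Dabcyl substrate was then added. Buffer was 20 mM HEPES pH 8, 200 mM NaCl, 0.4 mM EDTA, 60% glycerol and 6 mM DTT. Fluorescence (ex 360/em 460 nm) was read for 1 h, minus the no-protease background. IC50 came from variable-slope curve fits.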

[2] = tested on: Norovirus; assay: Antiviral activity against Norovirus infected in human HG23 cells assessed as inhibition of viral replication after 48 hrs by quantitative RT-PCR method; format: functional, cell-based; details: HG23, 48 h
[3] = Metabolic stability of human liver microsomes assessed as amount of parent compound remaining at 25 to 100 uM after 1 hr in the presence of NADPH by LC-MS method; format: ADME, microsome; details: read-out: Stability
In short: (§1)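 Compound at 25 or 100 μM was incubated with mouse or human liver microsomes plus NADPH for 1 h at 37 °C. The remaining aldehyde form was quantified by LC/MS.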

[4] = Metabolic stability of mouse liver microsomes assessed as amount of parent compound remaining at 25 to 100 uM after 1 hr in the presence of NADPH by LC-MS method; format: ADME, microsome; details: read-out: Stability; in short: as §1
[5] = tested on: HeLa; assay: Cytotoxicity against human HeLa cells assessed as cell viability after 72 hrs by MTT assay; format: functional
[6] = Metabolic stability in human serum assessed as amount of parent compound remaining at 25 to 100 uM at 37 degC after 1 hr by LC-MS analysis; format: ADME, cell-free; details: read-out: Stability
[7] = Metabolic stability in mouse serum assessed as amount of parent compound remaining at 25 to 100 uM at 37 degC after 1 hr by LC-MS analysis; format: ADME, cell-free; details: read-out: Stability
[8] = tested on: Serum; assay: Prodrug activation in human serum assessed as 3-chlorobenzyl (S)-3-cyclohexyl-1-oxo-1-((S)-1-oxo-3-((S)-2-oxopyrrolidin-3-yl)propan-2-ylamino)propan-2-ylcarbamate formation by measuring parent compound half life at 25 to 100 uM by LC-MS method; format: ADME, cell-free
[9] = Selectivity index, ratio of CC50 for human HeLa cells to EC50 for norovirus
[10] = Protein binding in human serum at 25 to 100 uM after 4 hrs by LC-MS method; format: ADME, cell-free; details: read-out: PB (converted)
[11] = Protein binding in mouse serum at 25 to 100 uM after 4 hrs by LC-MS method; format: ADME, cell-free; details: read-out: PB (converted)
[12] = Prodrug activation in human HG23 cells assessed as 3-chlorobenzyl (S)-3-cyclohexyl-1-oxo-1-((S)-1-oxo-3-((S)-2-oxopyrrolidin-3-yl)propan-2-ylamino)propan-2-ylcarbamate formation by LC-MS method; format: ADME, cell-based

Compound | IC50 [1] | EC50 [2] | also measured
CCC(=O)OC([C@H](C[C@@H]1CCNC1=O)NC(=O)[C@H](CC(C)C)NC(=O)OCc1ccccc1)S(=O)(=O)O (some centres undefined) | 7500 nM | 700 nM | 
CC(C)C(=O)OC([C@H](C[C@@H]1CCNC1=O)NC(=O)[C@H](CC1CCCCC1)NC(=O)OCc1cccc(Cl)c1)S(=O)(=O)O (some centres undefined) | 300 nM | 30 nM | 
COC(=O)CNC(=O)OC([C@H](C[C@@H]1CCNC1=O)NC(=O)[C@H](CC(C)C)NC(=O)OCc1ccccc1)S(=O)(=O)O (some centres undefined) | 3100 nM | 400 nM | 
CCCCC(=O)OC([C@H](C[C@@H]1CCNC1=O)NC(=O)[C@H](CC(C)C)NC(=O)OCc1ccccc1)S(=O)(=O)O (some centres undefined) | 3500 nM | 1400 nM | 
COc1ccc(CCN(C)CCCC(C#N)(c2ccc(OC)c(OC)c2)C(C)C)cc1OC (centres undefined) |  |  | remaining at 1 h, up to 100 µM [3]: 41%; remaining at 1 h, up to 100 µM [4]: 30%
CCC(=O)OC([C@H](C[C@@H]1CCNC1=O)NC(=O)[C@H](CC1CCCCC1)NC(=O)OCc1cccc(Cl)c1)S(=O)(=O)[O-].[Na+] (some centres undefined) | 100 nM | 25 nM | CC50 [5]: 112000 nM; remaining at 1 h, up to 100 µM [3]: 11%; remaining at 1 h, up to 100 µM [4]: 17%; remaining at 1 h, up to 100 µM [6]: 52%; remaining at 1 h, up to 100 µM [7]: 0%; t1/2 [8]: 25 min; selectivity ratio [9]: 4480
CC(C)C[C@H](NC(=O)OCc1ccccc1)C(=O)N[C@@H](C[C@@H]1CCNC1=O)C(OC(=O)C(C)C)S(=O)(=O)O (some centres undefined) | 3500 nM | 300 nM | 
CC(=O)CC(c1ccccc1)c1c(O)c2ccccc2oc1=O (centres undefined) [WARFARIN] |  |  | remaining at 1 h, up to 100 µM [3]: 95%; remaining at 1 h, up to 100 µM [4]: 99.6%; fraction unbound at 4 h, up to 100 µM [10]: 0.01; fraction unbound at 4 h, up to 100 µM [11]: 0.04
O=C[C@H](C[C@@H]1CCNC1=O)NC(=O)[C@H](CC1CCCCC1)NC(=O)OCc1cccc(Cl)c1 | 100 nM | 20 nM | CC50 [5]: 56100 nM; remaining at 1 h, up to 100 µM [3]: 63%; remaining at 1 h, up to 100 µM [4]: 40%; fraction unbound at 4 h, up to 100 µM [10]: 0.02; fraction unbound at 4 h, up to 100 µM [11]: 0.02; selectivity ratio [9]: 2800
COC(=O)C(C)NC(=O)OC([C@H](C[C@@H]1CCNC1=O)NC(=O)[C@H](CC1CCCCC1)NC(=O)OCc1cccc(Cl)c1)S(=O)(=O)O (some centres undefined) | 800 nM | 25 nM | 
O=C(N[C@@H](CC1CCCCC1)C(=O)N[C@@H](C[C@@H]1CCNC1=O)C(OC(=O)C1CCCCC1)S(=O)(=O)O)OCc1cccc(Cl)c1 (some centres undefined) | 400 nM | 20 nM | 
COC(=O)C(NC(=O)OC([C@H](C[C@@H]1CCNC1=O)NC(=O)[C@H](CC(C)C)NC(=O)OCc1ccccc1)S(=O)(=O)O)C(C)C (some centres undefined) | 2500 nM | 400 nM | 
COC(=O)C(C)NC(=O)OC([C@H](C[C@@H]1CCNC1=O)NC(=O)[C@H](CC(C)C)NC(=O)OCc1ccccc1)S(=O)(=O)O (some centres undefined) | 1800 nM | 300 nM | 
CCCCCC(=O)OC([C@H](C[C@@H]1CCNC1=O)NC(=O)[C@H](CC1CCCCC1)NC(=O)OCc1cccc(Cl)c1)S(=O)(=O)O (some centres undefined) | 100 nM | 15 nM | CC50 [5]: 82000 nM; remaining at 1 h, up to 100 µM [3]: 76%; remaining at 1 h, up to 100 µM [4]: 38%; remaining at 1 h, up to 100 µM [6]: 103%; remaining at 1 h, up to 100 µM [7]: 60%; selectivity ratio [9]: 5470
CCCCCC(=O)OC([C@H](C[C@@H]1CCNC1=O)NC(=O)[C@H](CC(C)C)NC(=O)OCc1ccccc1)S(=O)(=O)O (some centres undefined) | 2800 nM | 300 nM | 
CCCC(=O)OC([C@H](C[C@@H]1CCNC1=O)NC(=O)[C@H](CC(C)C)NC(=O)OCc1ccccc1)S(=O)(=O)O (some centres undefined) | 3700 nM | 1300 nM | 
CC(=O)OC([C@H](C[C@@H]1CCNC1=O)NC(=O)[C@H](CC1CCCCC1)NC(=O)OCc1ccccc1)S(=O)(=O)O (some centres undefined) | 7500 nM | 200 nM | 
CC(=O)OC([C@H](C[C@@H]1CCNC1=O)NC(=O)[C@H](CC(C)C)NC(=O)OCc1ccccc1)S(=O)(=O)O (some centres undefined) | 10500 nM | 600 nM | 
O=C(N[C@@H](CC1CCCCC1)C(=O)N[C@@H](C[C@@H]1CCNC1=O)C(O)S(=O)(=O)O)OCc1cccc(Cl)c1 (some centres undefined) | 100 nM | 20 nM | CC50 [5]: 49600 nM; remaining at 1 h, up to 100 µM [3]: 54%; remaining at 1 h, up to 100 µM [4]: 35%; fraction unbound at 4 h, up to 100 µM [10]: 0.04; fraction unbound at 4 h, up to 100 µM [11]: 0.03; remaining at 1 h, up to 100 µM [6]: 0%; remaining at 1 h, up to 100 µM [7]: 0%; selectivity ratio [9]: 2480
COC(=O)C(C)NC(=O)OC([C@H](C[C@@H]1CCNC1=O)NC(=O)[C@H](CC1CCCCC1)NC(=O)OCc1ccccc1)S(=O)(=O)O (some centres undefined) | 10200 nM | 200 nM | 
CC(C)C[C@H](NC(=O)OCc1ccccc1)C(=O)N[C@@H](C[C@@H]1CCNC1=O)C(O)S(=O)(=O)O (some centres undefined) | 800 nM | 300 nM | CC50 [5]: > 200000 nM; remaining at 1 h, up to 100 µM [3]: 92%; remaining at 1 h, up to 100 µM [4]: 82%; fraction unbound at 4 h, up to 100 µM [10]: 0.35; fraction unbound at 4 h, up to 100 µM [11]: 0.29; remaining at 1 h, up to 100 µM [6]: 2%; remaining at 1 h, up to 100 µM [7]: 18%; selectivity ratio [9]: > 667
CCCCCCOC(=O)OC([C@H](C[C@@H]1CCNC1=O)NC(=O)[C@H](CC1CCCCC1)NC(=O)OCc1cccc(Cl)c1)S(=O)(=O)O (some centres undefined) | 800 nM | 25 nM | 
COC(=O)C(NC(=O)OC([C@H](C[C@@H]1CCNC1=O)NC(=O)[C@H](CC1CCCCC1)NC(=O)OCc1cccc(Cl)c1)S(=O)(=O)O)C(C)C (some centres undefined) | 500 nM | 40 nM | 
CC(C)C[C@H](NC(=O)OCc1ccccc1)C(=O)N[C@@H](C[C@@H]1CCNC1=O)C(OC(=O)c1ccccc1)S(=O)(=O)O (some centres undefined) | 7200 nM | 800 nM | 
CC(=O)OC([C@H](C[C@@H]1CCNC1=O)NC(=O)[C@H](CC1CCCCC1)NC(=O)OCc1cccc(Cl)c1)S(=O)(=O)[O-].[Na+] (some centres undefined) | 80 nM | 30 nM | CC50 [5]: > 200000 nM; remaining at 1 h, up to 100 µM [3]: 17%; remaining at 1 h, up to 100 µM [4]: 14%; Drug metabolism [12]: Metabolite_Detected; remaining at 1 h, up to 100 µM [6]: 56%; remaining at 1 h, up to 100 µM [7]: 0%; t1/2 [8]: 25 min; selectivity ratio [9]: > 6670
CCCCCCCC(=O)OC([C@H](C[C@@H]1CCNC1=O)NC(=O)[C@H](CC1CCCCC1)NC(=O)OCc1cccc(Cl)c1)S(=O)(=O)O (some centres undefined) | 900 nM | 30 nM | 
CCCCCCCC(=O)OC([C@H](C[C@@H]1CCNC1=O)NC(=O)[C@H](CC(C)C)NC(=O)OCc1ccccc1)S(=O)(=O)O (some centres undefined) | 3000 nM | 500 nM | 
